# Sampled rows, rich in hits. Any-hit rate of the full collection: about 2.5%.
# GalR3 antagonist = GalR3 antagonists in HEK293 cells, primary screen, cell-based, fluorescence readout; HEK293 GalR3-CNG cAMP membrane potential fluorescence; galR3 body fused to GalR1 C-terminus; inhibition, % at 3 µM; 0.44% of 360,000 active; AID 651719, 2012;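 active = inhibition above the screen-wide average plus 3 SD, cut at about 13% in these data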;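 also: forskolin and galanin both at EC90 stimulate the cells; cAMP rise reported by CNG channel membrane potential dye signal; 0% = forskolin plus galanin with DMSO and 100% = forskolin alone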
# Target sequence (O60755 1-299 limits assumed): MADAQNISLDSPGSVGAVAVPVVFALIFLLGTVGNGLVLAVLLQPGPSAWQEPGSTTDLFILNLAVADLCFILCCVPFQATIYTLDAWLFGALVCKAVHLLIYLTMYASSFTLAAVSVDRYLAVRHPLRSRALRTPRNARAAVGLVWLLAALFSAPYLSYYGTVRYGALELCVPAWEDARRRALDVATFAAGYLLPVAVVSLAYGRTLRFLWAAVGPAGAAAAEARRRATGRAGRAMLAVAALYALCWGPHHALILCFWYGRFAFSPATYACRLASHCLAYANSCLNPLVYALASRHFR
# MsrA inhibitor = bovine MsrA enzyme inhibitors, primary screen, biochemical, absorbance, HTS; purified bovine MsrA, absorbance read-out; Methionine sulfoxide reductase A (Bos taurus); 0.75% of 360,000 active; inhibition, % at 15.5 µM; AID 651718, 2012; in the data active = inhibition above about 4.5%;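 also: 0% = vehicle wells with enzyme and 100% = reference inhibitor wells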
# bovine MsrA act = bovine MsrA enzyme activators, primary screen, biochemical, absorbance, HTS | activation, % at 10.6 µM | 0.3% of 360,000 active | purified bovine MsrA, absorbance read-out | Methionine sulfoxide reductase A (Bos taurus); in the data active = activation above about 7.5%;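 also: 0% = vehicle and 100% = reference activator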
# NR2E3 ag-1 = inhibitors of NR2E3-RetCOR corepressor binding, primary screen, NR2E3 agonist project, biochemical, TR-FRET, GST-NR2E3, biotin-RetCOR; inhibition of corepressor binding, % at 4.78 µM; Photoreceptor-specific nuclear receptor (Homo sapiens), Q9Y5X4; 0.12% of 320,000 active; 1536-well; AID 2300, 2010;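 active = percent inhibition above the cutoff of mean plus 3 SD of all tested compounds, set per screening campaign, cut at about 20% in these data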;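 also: 0% = DMSO wells and 100% = biotin wells as full block of FRET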
# Target sequence (Q9Y5X4 whole entry, looked up): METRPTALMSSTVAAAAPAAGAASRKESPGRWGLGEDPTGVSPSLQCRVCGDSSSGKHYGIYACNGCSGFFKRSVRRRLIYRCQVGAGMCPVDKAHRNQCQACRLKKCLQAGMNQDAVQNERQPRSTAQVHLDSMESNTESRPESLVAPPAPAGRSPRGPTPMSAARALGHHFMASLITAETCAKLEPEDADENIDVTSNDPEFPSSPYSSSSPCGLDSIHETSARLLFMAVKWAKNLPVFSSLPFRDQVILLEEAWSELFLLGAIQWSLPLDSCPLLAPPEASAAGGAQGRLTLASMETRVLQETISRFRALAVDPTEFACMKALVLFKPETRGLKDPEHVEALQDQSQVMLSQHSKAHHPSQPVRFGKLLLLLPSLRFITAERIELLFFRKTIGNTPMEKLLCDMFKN
#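 Material – GST-tagged NR2E3 plus biotinylated RetCOR corepressor · Quantity – NR2E3 fusion 1.35 nM · Times – 5 h incubation at 4 °C · Medium – pH 7.5 Tris-based buffer · Technique – TR-FRET, Eu(K)-anti-GST donor, streptavidin-D2 acceptor, ex 340, em 617/671 nm · Benchmarks – high control biotin, low control 0.6% DMSO · Format – 1536-well plates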
# NR2E3 ag-2 = NR2E3 agonists in two-hybrid cells, primary screen, cell-based, luminescence, CHO-S, Gal4-NCOR/VP16-NR2E3 | Photoreceptor-specific nuclear receptor (Homo sapiens), Q9Y5X4 | inhibition of corepressor binding, % at 3.98 µM | 0.35% of 360,000 active | luciferase;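 active = inhibition above the mean of all tested compounds plus 3 SD, cut at about 70% in these data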;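 also: 0% = DMSO with NR2E3 transfected cells and 100% = cells lacking NR2E3 construct; higher means lower luciferase signal from less NR2E3 corepressor binding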
# NadD block = inhibitors of S. aureus NadD, primary screen, biochemical, colorimetric, uHTS | Nicotinate-nucleotide adenylyltransferase NadD (Staphylococcus aureus N315) | purified NadD enzyme, colorimetric absorbance read-out | inhibition, % at 20 µM | 0.78% of 360,000 active; in the data active = inhibition above about 26%
# NR2E3 ag confirm = NR2E3 agonist confirmation in cells, cell-based, luminescence, CHO-S two-hybrid | shares compounds with NR2E3 ag-2 | CHO-S mammalian two-hybrid NR2E3-NCOR, luciferase luminescence | inhibition, % at 3.98 µM | 51% of 2,300 active;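 active = average inhibition above a cutoff equal to the mean inhibition of all tested compounds plus one SD, cut at about 70% in these data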;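 also: 0% = DMSO in NR2E3 cells and 100% = DMSO in cells lacking NR2E3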
# GAL4-VP16 luc = GAL4-VP16 reporter modulators, confirmation, counter-screen for NR2E3 agonist project, cell-based, luminescence, CHO-S, high throughput; inhibition, % at 3.98 µM; 29% of 2,300 active; shares compounds with NR2E3 ag-2; CHO-S GAL4-VP16 luciferase reporter;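 active = mean inhibition above a cutoff equal to the average over all tested compounds plus one standard deviation, cut at about 70% in these data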;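 also: luciferase from a UAS reporter driven by GAL4-VP16 transactivation; 0% = DMSO with VP16-transfected cells and 100% = DMSO with cells lacking VP16; higher means less reporter light so more repression of VP16 activity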
# * = called active by the depositor; / = not tested or not shown.
SMILES,GalR3 antagonist,MsrA inhibitor,bovine MsrA act,NR2E3 ag-1,NR2E3 ag-2,NadD block,NR2E3 ag confirm,GAL4-VP16 luc
Cc1cccc(/C=N/Nc2cc(N3CCOCC3)nc(N3CCOCC3)n2)c1,-0.2,0.8,-12.4,2.1,61.2,5.0,75.0*,36.3
COC(=O)CSc1nc(C2CC2)cc(C(F)(F)F)c1C#N,-3.1,1.0,-2.1,-0.9,-27.4,-1.2,/,/
CCCCCCCCn1c(=O)c(C(=O)OC)c(N)c2ccccc21,2.2,-0.7,1.6,1.8,58.0,-5.6,85.0*,49.6
Cc1ccc(Cc2cnc(N3C(=N)SC(C)C3=O)s2)cc1 (stereo unspecified),-5.0,2.4,-3.1,-1.1,101.5*,2.4,100.6*,-3.0
CN=c1scc(-c2ccccc2F)n1/N=C/c1ccc[nH]1,-4.2,1.6,-4.2,-0.5,96.6*,8.9,89.8*,80.2*
O=C(CO)C(O)C(O)C(O)CO (stereo unspecified),4.3,-1.0,-4.5,-0.8,4.7,0.7,/,/
CCn1c(SCC(=O)Nc2ccccc2C(=O)OC)nnc1-c1ccoc1C,-7.9,-0.3,-3.5,4.9,-22.1,0.1,/,/
Cc1[nH]c2ccccc2c(=O)c1C(=O)/C=C/c1ccccc1,-3.8,1.3,-3.1,-4.4,64.8,-7.6,29.6,60.1
CC(=O)c1c(COC(=O)c2ccc(Cl)cc2)nc2ccccc2[n+]1[O-],11.3,-0.7,-3.4,-0.5,-11.9,-5.4,/,/
CC(C)(C)c1ccc(C(=O)N2CCCCCC2=O)cc1,-1.6,-1.4,-5.8,0.5,45.2,-5.0,/,/
O=c1[nH]c(=O)n(C2OC(CO)C(O)C2O)cc1F (stereo unspecified),/,/,-2.2,/,48.9,1.5,17.0,5.9
Cc1ccc2[nH]c(O)c(N=NC(N)=S)c2c1,-1.5,4.4,-5.1,-7.0,-21.8,0.7,/,/
Oc1ccc(O)c(C=NNC(=S)NC2CC3CC2C2C=CCC32)c1 (stereo unspecified),-5.6,3.2,-4.0,/,52.9,2.1,-17.6,-34.2
CC(=O)N1CCc2cc(S(=O)(=O)N3CCc4ccccc4C3)ccc21,1.9,1.9,-9.0,2.1,17.0,-1.3,/,/
CN=c1scc(-c2ccccc2F)n1/N=C/c1ccc(O)c(O)c1O,-3.4,1.3,-5.9,/,-97.6,23.4,/,/
Cc1c(CCCN)c2ccccc2n1Cc1ccccc1,-5.9,0.2,-5.3,1.6,49.8,-2.1,-4.2,4.1
COc1ccccc1/C=C/C=N/NC(=O)CCn1nnc2ccccc21,-0.1,3.3,-4.4,-0.7,10.2,4.1,/,/
C/C(N)=C(/C#N)C(=O)COC(=O)c1ccc(O)cc1,-1.8,-1.0,-2.7,-4.0,20.0,0.8,/,/
COc1cccc(Nc2n[nH]c(=S)s2)c1,-6.0,0.7,4.8,-2.7,-50.7,11.6,/,/
CNC(=O)c1cc(Oc2ccc(NC(=O)Nc3ccc(Cl)c(C(F)(F)F)c3)cc2)ccn1,-7.7,0.3,-2.4,4.8,92.1*,22.8,98.9*,81.3*
CCCCCCCCSC1=CC(=O)C(OC)=C(OC)C1=O,-2.9,0.9,-5.0,/,58.6,17.5,92.8*,68.0
CC(=O)c1c(C)[nH]c(C(=O)NC2CCCCC2)c1C,-3.9,1.3,-2.8,-1.1,-8.0,2.2,/,/
Cn1c(SCc2cccc([N+](=O)[O-])c2)nc2ccccc2c1=O,-4.1,0.3,-10.8,2.5,49.4,-8.7,82.9*,64.7
O=c1[nH]sc2ccccc12,-6.3,0.0,12.6*,/,74.9*,-0.5,4.3,3.1
CCC(C)Oc1cc(-c2ccnc(Nc3cccc(Cl)c3)n2)ccn1 (stereo unspecified),-12.2,-0.3,-1.5,0.7,57.5,1.8,94.0*,41.1
SMILES,GalR3 antagonist,MsrA inhibitor,bovine MsrA act,NR2E3 ag-1,NR2E3 ag-2,NadD block,NR2E3 ag confirm,GAL4-VP16 luc
CCOC(=O)c1ccc(S(=O)(=O)Nc2ccc3cn[nH]c3c2)cc1,-4.8,-1.0,-0.9,1.0,61.6,3.6,47.9,55.8
CCOc1cccc(/C=N/NC(=S)Nc2ccccc2[N+](=O)[O-])c1O,-3.5,1.2,-2.0,3.2,82.7*,18.3,53.0,25.5
CC(C)(C)c1ccc(-n2ncc3c2CCCC3NC(=O)CCN2CCCO2)cc1 (stereo unspecified),1.7,-1.4,-0.3,0.7,66.2,6.2,-9.3,40.8
NC(=S)N/N=C\c1c(OCc2ccccc2Cl)ccc2ccccc12,-6.7,4.1,-13.5,2.4,93.9*,19.8,-16.2,-3.3
O=C(c1ccccc1)c1nn(-c2ccc(Cl)cc2)c(=O)cc1C(F)(F)F,1.7,0.1,-6.0,8.1,107.7*,-11.0,93.2*,67.3
Nc1cc(OC(=O)c2cccs2)nn1S(=O)(=O)c1ccccc1,-1.7,-1.7,-2.6,2.6,-14.8,-10.5,/,/
CCCc1ccc(Oc2c(-c3ccc(O)c(C)c3O)n[nH]c2C)cc1,4.1,-1.6,-9.8,-2.0,15.0,-4.0,/,/
CSc1nnc(NC(=O)c2nc(S(=O)(=O)Cc3cccc(C)c3)ncc2Cl)s1,-8.1,1.2,-4.1,7.1,49.1,1.9,47.0,9.9
COc1ccc(CNS(=O)(=O)c2ccc3c(c2)CCN3C(=O)C2CCC2)cc1,-1.3,-1.5,-3.7,-1.6,50.6,-7.3,27.0,42.6
CC1c2cc3c(cc2CCN1C(=O)c1ccc(C(F)(F)F)cc1)OCCCO3 (stereo unspecified),0.8,0.6,-0.1,-2.4,58.6,4.8,21.1,39.2
COc1cc(OC)cc(-c2cc3nc(C)c(CCC(=O)O)c(C)n3n2)c1,3.7,-1.4,-7.2,-3.0,51.4,-4.4,57.3,63.1
